Screening results from PubChem BioAssay.
The full list was thinned out, with hits kept by preference.
HUVEC prolif 384: inhibitors of HUVEC proliferation, primary screen, cell-based, 384-well | CellTiter-Glo luminescence, 72 h; active compounds read low | viability, % at 10 µM (by protocol) | 86,000 compounds, 1.1% hits | AID 648, 2007;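 active = viability at or below 30%; inactive = viability above 30%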;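 also: 100% = median luminescence of DMSO-only cell control wells on each plate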
H69AR inhibit: proliferation blockers of H69AR lung cancer cells, primary screen, cell-based, human, 86K library; H69AR lung tumor viability, ATP luminescence, 72 h; active compounds read low; viability, % at 10 µM; 85,000 compounds, 6% hits; AID 598, 2007;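 active = viability at or below 40%; inactive = viability above 40%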;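 also: multidrug resistant small cell line overexpressing MRP-1 efflux transporter; 100% = mean luminescence of untreated control wells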
HCT116 PTEN-null: growth suppression of PTEN-null HCT116, primary screen, cell-based, CellTiter-Glo; HCT116 PTEN-null viability, 60 h; active compounds read low; 140,000 compounds, 1.2% hits; viability, % at 10 µM;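 active = viability at or below a set limit, 4 SD under the median of all tested compounds, cut at about 3.7% in these data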;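 also: PTEN knockout HCT116 line with beta catenin targeted HCT116 as companion control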
Lung fibro prol: antiproliferative effect on LL 47 fibroblasts – human, LL 47 cells, CellTiter-Glo luminescence, primary screen. 85,000 compounds, 1.1% hits. LL 47 human lung fibroblast viability, ATP luminescence; active compounds read low. AID 719, 2007. viability, % at 10 µM;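 active = viability at or below 50% in the single dose screen; inactive = viability above 50%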;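 also: compound exposure lasted 72 h before the ATP readout; 100% = median luminescence of untreated cell-only wells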
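Benchmarks: Cell-only wells, no compound | Test system: LL 47 human lung fibroblasts, passage 12 or lower | Input: 1,150 cells/well | Measured by: CellTiter-Glo luminescence measuring cellular ATP | Medium: IMEM, 15% FBS supplement | Schedule: Overnight attachment after seeding, then 72 h compound exposure at 37 °C | Doses: Compound addition at 0.1% DMSO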
HCT116 bCat-KO: primary screen for growth suppressors in beta-catenin knockout HCT116 cells (colon tumor, human); HCT116 beta-catenin knockout viability, CellTiter-Glo, 60 h; active compounds read low; viability, % at 10 µM; 140,000 compounds, 1.5% hits; AID 818, 2007;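 active = viability at or under a set limit, the compound median less 4 SD, cut at about 6% in these data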;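 also: 0% = Hyamine 1622 control at 20 µM and 100% = untreated cell control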
Starred values were filed as active, the others as inactive.

Screening COc1ccccc1Cn1c(/C=C/c2ccccc2)nc2ccccc21 returned HCT116 PTEN-null 59 and HCT116 bCat-KO 61.
`CCCCC(=O)Nc1ccc(C(=O)Nc2ccc(S(=O)(=O)N3CCCC3)cc2)cc1` gave HUVEC prolif 384 93, H69AR inhibit 63, HCT116 PTEN-null 94, Lung fibro prol 42* and HCT116 bCat-KO 89.
`CCN(CC)c1ccc2cc(C(C)=O)c(=O)oc2c1` gave HUVEC prolif 384 107, H69AR inhibit 89, HCT116 PTEN-null 103, Lung fibro prol 99 and HCT116 bCat-KO 101.
Screening O=C(O)CCS(=O)(=O)c1nc(-c2cccs2)cc(C(F)(F)F)n1 returned HUVEC prolif 384 93, H69AR inhibit 33*, HCT116 PTEN-null 103, Lung fibro prol 92 and HCT116 bCat-KO 94.
`CC(C)(C)c1ccc(OCc2ccc(C(=O)N/N=C/c3ccc([N+](=O)[O-])cc3)o2)cc1` gave HCT116 PTEN-null 69 and HCT116 bCat-KO 67.
CCCCOc1ccc(-c2nc(SCC(N)=O)n[nH]2)cc1 was read as HUVEC prolif 384 98, H69AR inhibit 89, HCT116 PTEN-null 98, Lung fibro prol 111 and HCT116 bCat-KO 99.
`CCN(CC)CCNC(=O)c1nn(-c2ccc(C)cc2)c(=O)c2c1c1ccccc1n2C` gave HUVEC prolif 384 20*, H69AR inhibit 64, HCT116 PTEN-null 6, Lung fibro prol 54 and HCT116 bCat-KO 7.
Screening O=C(Nc1ccc2cn[nH]c2c1)c1ccc(Cl)c(S(=O)(=O)N2CCOCC2)c1 returned HCT116 PTEN-null 86 and HCT116 bCat-KO 86.
Screening CCN(CC)S(=O)(=O)c1ccc2oc(C(=O)NCC3COc4ccccc4O3)c(C)c2c1 (configuration not stated) returned HUVEC prolif 384 84, H69AR inhibit 32*, HCT116 PTEN-null 50, Lung fibro prol 93 and HCT116 bCat-KO 49.
Cc1ccc2[nH]c(=O)c(C(c3nnnn3C3CCCC3)N(Cc3cccnc3)Cc3ccco3)cc2c1 (configuration not stated) was read as HUVEC prolif 384 80, H69AR inhibit 62, HCT116 PTEN-null 69, Lung fibro prol 90 and HCT116 bCat-KO 74.
`c1ccc(-c2cc(-c3nn4c(-c5ccco5)nnc4s3)c3ccccc3n2)cc1` gave HUVEC prolif 384 64, H69AR inhibit 27*, HCT116 PTEN-null 96, Lung fibro prol 51 and HCT116 bCat-KO 94.
For CC(C)(C)NS(=O)(=O)c1ccc2nc(NC(=O)Cc3cccs3)sc2c1 the results were HUVEC prolif 384 48, H69AR inhibit 28*, HCT116 PTEN-null 55, Lung fibro prol 65 and HCT116 bCat-KO 65.
N#Cc1ccsc1NC(=O)COC(=O)c1cc2ccccc2cc1O was read as HCT116 PTEN-null 91 and HCT116 bCat-KO 90.
CCN(CC)CCNC(=O)c1ccc(N2CCCCC2)c(NS(=O)(=O)c2ccc(C)cc2)c1 was read as HUVEC prolif 384 66, H69AR inhibit 77, HCT116 PTEN-null 1.8*, Lung fibro prol 67 and HCT116 bCat-KO 1.8*.
O=C(CSc1ncnc2c1cnn2-c1ccccc1)Nc1ccc2c(c1)OCO2 was read as HUVEC prolif 384 76, H69AR inhibit 37*, HCT116 PTEN-null 103, Lung fibro prol 93 and HCT116 bCat-KO 96.
Screening COc1ccccc1C(=O)Oc1ccc2c(c1)O/C(=C\c1ccncc1)C2=O returned HCT116 PTEN-null 54 and HCT116 bCat-KO 66.
CCc1ccc(C2NC(=S)NC3=C2C(=O)N(c2ccccc2OC)C(c2ccc(CC)cc2)N3)cc1 (configuration not stated) was read as HCT116 PTEN-null 71 and HCT116 bCat-KO 75.
Screening COc1cc(OC)c(C2=NOC(C(=O)NCc3ccc4c(c3)OCO4)C2)cc1Cl (configuration not stated) returned HUVEC prolif 384 60, H69AR inhibit 22*, HCT116 PTEN-null 60, Lung fibro prol 92 and HCT116 bCat-KO 64.
For Cc1ccc(S(=O)(=O)c2c(C)nn(C(C)(C)C)c2OC(=O)c2cccs2)cc1 the results were HUVEC prolif 384 12*, H69AR inhibit 110, HCT116 PTEN-null 74, Lung fibro prol 101 and HCT116 bCat-KO 78.
